Screens: PubChem BioAssay, several laboratories
Only some compounds are listed: those with a hit (about 2.5% of all), similar ones and a draw of the others.
NR2E3 ag-1: human photoreceptor-specific nuclear receptor agonism; Q9Y5X4; CHO-S Gal4-NCOR/VP16-NR2E3 two-hybrid, luciferase; inhibition of corepressor binding, % at 3.98 µM; 0.35% of 360,000 active; AID 602229;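 active means inhibition above the mean of all tested compounds plus 3 SD, cut at about 70% in these data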;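 further: 0% = DMSO with NR2E3 transfected cells and 100% = cells lacking NR2E3 construct; higher means lower luciferase signal from less NR2E3 corepressor binding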
Target sequence (Q9Y5X4 whole entry, looked up, the tested form may be a part): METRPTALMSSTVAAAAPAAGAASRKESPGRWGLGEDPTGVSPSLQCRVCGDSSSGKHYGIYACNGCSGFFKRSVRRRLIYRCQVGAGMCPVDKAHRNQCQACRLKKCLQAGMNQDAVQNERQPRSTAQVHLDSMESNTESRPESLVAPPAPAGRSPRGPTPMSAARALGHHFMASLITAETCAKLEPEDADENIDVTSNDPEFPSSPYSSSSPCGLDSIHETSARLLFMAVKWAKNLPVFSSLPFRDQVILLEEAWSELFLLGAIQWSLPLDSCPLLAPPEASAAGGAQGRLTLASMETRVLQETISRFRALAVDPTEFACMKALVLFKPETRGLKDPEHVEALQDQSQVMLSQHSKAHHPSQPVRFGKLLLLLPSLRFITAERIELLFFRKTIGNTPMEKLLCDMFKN
GalR3 antag: human GalR3 antagonism. AID 651719. HEK293 GalR3-CNG cAMP membrane potential fluorescence; galR3 body fused to GalR1 C-terminus. inhibition, % at 3 µM. O60755. 0.44% of 360,000 active;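 active means inhibition above the screen-wide average plus 3 SD, cut at about 13% in these data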;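 further: forskolin and galanin both at EC90 stimulate the cells; cAMP rise reported by CNG channel membrane potential dye signal; 0% = forskolin plus galanin with DMSO and 100% = forskolin alone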
Target sequence (O60755 1-299 limits assumed): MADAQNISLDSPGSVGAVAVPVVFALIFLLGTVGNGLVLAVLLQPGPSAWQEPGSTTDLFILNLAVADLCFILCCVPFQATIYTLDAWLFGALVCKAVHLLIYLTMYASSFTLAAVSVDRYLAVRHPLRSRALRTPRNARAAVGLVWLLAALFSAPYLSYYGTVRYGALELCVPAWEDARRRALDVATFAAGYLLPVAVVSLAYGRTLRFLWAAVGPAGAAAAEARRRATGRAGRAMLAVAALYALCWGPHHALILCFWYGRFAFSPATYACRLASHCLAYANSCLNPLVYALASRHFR
MsrA inh: inhibitors of bovine MsrA. purified bovine MsrA, absorbance read-out. inhibition, % at 15.5 µM. 0.75% of 360,000 active. AID 651718;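 further: 0% = vehicle wells with enzyme and 100% = reference inhibitor wells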
NR2E3 ag-2: NR2E3 (human) agonism. inhibition of corepressor binding, % at 4.78 µM. Q9Y5X4. 0.12% of 320,000 active. GST-NR2E3/biotin-RetCOR TR-FRET, 1536-well;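 active means percent inhibition above the cutoff of mean plus 3 SD of all tested compounds, set per screening campaign, cut at about 20% in these data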;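 further: 0% = DMSO wells and 100% = biotin wells as full block of FRET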
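Material – GST-tagged NR2E3 plus biotinylated RetCOR corepressor · Quantity – NR2E3 fusion 1.35 nM · Times – 5 h incubation at 4 °C · Medium – pH 7.5 Tris-based buffer · Technique – TR-FRET, Eu(K)-anti-GST donor, streptavidin-D2 acceptor, ex 340, em 617/671 nm · Benchmarks – high control biotin, low control 0.6% DMSO · Format – 1536-well plates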
MsrA act: bovine methionine sulfoxide reductase A activation; purified bovine MsrA, absorbance read-out; activation, % at 10.6 µM; 0.3% of 360,000 active; in the data active means activation above about 7.5%;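 further: 0% = vehicle and 100% = reference activator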
NadD inh: inhibitors of Staphylococcus aureus NadD; purified NadD enzyme, colorimetric absorbance read-out; inhibition, % at 20 µM; 0.78% of 360,000 active; AID 602399; in the data active means inhibition above about 26%
NR2E3 ag conf: confirmation of human NR2E3 agonists | inhibition, % at 3.98 µM | shares compounds with NR2E3 ag-1 | CHO-S mammalian two-hybrid NR2E3-NCOR, luciferase luminescence | AID 624378 | 51% of 2,300 active;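 active means average inhibition above a cutoff equal to the mean inhibition of all tested compounds plus one SD, cut at about 70% in these data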;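 further: 0% = DMSO in NR2E3 cells and 100% = DMSO in cells lacking NR2E3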
VP16 counter: GAL4-VP16 reporter inhibition in NR2E3 agonist counterscreen; shares compounds with NR2E3 ag-1; CHO-S GAL4-VP16 luciferase reporter, luminescence; inhibition, % at 3.98 µM; 29% of 2,300 active;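 active means mean inhibition above a cutoff equal to the average over all tested compounds plus one standard deviation, cut at about 70% in these data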;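 further: luciferase from a UAS reporter driven by GAL4-VP16 transactivation; 0% = DMSO with VP16-transfected cells and 100% = DMSO with cells lacking VP16; higher means less reporter light so more repression of VP16 activity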
NadD inh conf: NadD (S. aureus) inhibition, single concentration confirmation | shares compounds with NadD inh | purified S. aureus NadD, colorimetric enzyme assay | inhibition, % at 20 µM | 13% of 2,000 active | AID 624309; in the data active means inhibition mostly above about 42%, no sharp cut-off; inactive means mostly below about 42%
MsrA conf: confirmation of bovine MsrA inhibitors. shares compounds with MsrA inh. purified bovine MsrA, absorbance read-out. inhibition, % at 15.5 µM. 41% of 2,300 active;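 further: coupled to thioredoxin reductase with NADPH and selenocystamine and DMSO as substrate; 0% = vehicle only and 100% = full effect of reference inhibitor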
GalR3 conf: confirmation of human galanin receptor 3 antagonists; shares compounds with GalR3 antag; inhibition, % at 3 µM; 59% of 1,600 active; AID 652245; HEK293 GalR3 CNG cAMP biosensor, membrane potential fluorescence; galR3 fused to GalR1 carboxy tail; challenged with forskolin and galanin at EC90;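 active means inhibition above the primary screen's cutoff, the mean inhibition of all screened compounds plus 3 SD, cut at about 13% in these data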;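 further: 0% = forskolin plus galanin and 100% = forskolin alone with DMSO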
CNG parental: parental cell agonism counter-screen for GalR3 antagonists; shares compounds with GalR3 antag; HEK293-CNG parental cells, cAMP membrane potential fluorescence; normalised: DMSO wells 0%, forskolin wells 100%; activation, % at 3 µM; 10% of 1,600 active; AID 652268; in the data active means activation above about 1.3%
Numbers without * were called inactive; nt = no result shown. Unless noted, no stated cut-off is given here; in the data, active means inhibition above about 4.5%; inactive means the rest.

SMILES	NR2E3 ag-1	GalR3 antag	MsrA inh	NR2E3 ag-2	MsrA act	NadD inh	MsrA conf	others
CC1=CC(=C2C(=O)NC(=O)NC2=O)C=C(C(F)(F)F)N1C(C)C	-13	-3	4.9*	2	-5	10	2
CC(C)(C)c1cc(C=C(C#N)C#N)cc(C(C)(C)C)c1O	92*	27*	3	0	-8	-5	nt	NR2E3 ag conf=86*;VP16 counter=89*;GalR3 conf=18*;CNG parental=15*
Cn1nc(-c2ccc(OCC(=O)N3CCN(Cc4ccccc4)CC3)cc2)c2ccccc2c1=O	71*	-5	-1	-5	-10	7	nt	NR2E3 ag conf=68;VP16 counter=59
COC(=O)[C@]12OC[C@]34C([C@@H](O)[C@@H]1O)[C@]1(C)CC(=O)C(O)=C(C)[C@@H]1C[C@H]3OC(=O)[C@H](O)[C@@H]24 (some centres undefined)	63	-4	1	2	-10	3	nt	NR2E3 ag conf=15;VP16 counter=11
O=c1[nH]cnc2nc(-c3ccc(N(CCCl)CCCl)cc3)[nH]c12	-85	-4	5.1*	nt	-3	-4	2
CCCCOC(=O)c1ccc(NC(=O)c2c(O)[nH]c(=O)[nH]c2=O)cc1	17	-3	-1	3	1	-4	nt
CCOP(=O)(Nc1ccc2c(c1)C(=NNC(N)=S)c1ccccc1-2)OCC	6	-5	15*	nt	-1	2	11*
Cc1cccc(N2C(=O)NC(=O)/C(=C/c3cc4c(cc3[N+](=O)[O-])OCO4)C2=O)c1	-9	-4	2	-4	-8	2	nt
NS(=O)(=O)c1ccc(-c2ccc(C=C3C(=O)NC(=O)NC3=O)o2)cc1	36	-3	4	2	-12	2	nt
O=c1[nH]c(=O)n(CCC2=CCCCC2)c(O)c1/C=N/Nc1ccccc1	10	-4	0	3	-7	1	nt
CN1C(=O)N(C)C(=O)C2(Sc3ccccc3C2=O)C1=O	6	5	59*	4	-2	-1	1
c1ccc(C2(NC3=NCCO3)CCCCC2)cc1	14	-5	1	nt	-10	-2	nt
COc1ccc2c(c1)/C(=C/c1cnc[nH]1)C(=O)N2	81*	2	3	-11	-7	3	nt	NR2E3 ag conf=86*;VP16 counter=25
COc1ccccc1-n1c(O)c(C=Nc2c(C)n(C)n(-c3ccccc3)c2=O)c(=O)[nH]c1=O	2	5	5.4*	2	-4	2	4.8*
C[C@@H]1O[C@@H](O[C@H]2C[C@@H](O)[C@]3(CO)[C@H]4[C@H](O)C[C@]5(C)[C@@H](C6=CC(=O)OC6)CC[C@]5(O)[C@@H]4CC[C@]3(O)C2)[C@H](O)[C@H](O)[C@H]1O	5	nt	nt	5	-4	1	nt
O=C(Cc1ccccc1)OCC(=O)N1CCN(S(=O)(=O)c2ccc(Cl)cc2)CC1	-11	-3	-1	6	-12	-7	nt
O=C1Nc2ccccc2/C1=C/c1cnc[nH]1	48	1	6.4*	-9	-3	-6	4	NR2E3 ag conf=26;VP16 counter=-1
COc1ccc(/C=N/N=C(/N)N[N+](=O)[O-])c(OC)c1	-16	6	7.9*	-4	-5	9	5.6*
COC(=O)C1=C(c2ccc(Cl)c(C(F)(F)F)c2)C[C@@H]2CC[C@H]1N2C(=O)N1CCCC1	-3	-5	0	0	-1	-3	nt
CCOc1cc(-c2nc3c(C)cccn3c2NCC2CCCO2)ccc1O (centres undefined)	-3	-3	1	0	-8	-7	nt
CC(C)c1ccccc1NC1=NCCCS1	-25	-9	2	6	-3	-9	nt
O=c1[nH]c2ccccc2n1C1CCN(C(c2ccccc2OC(F)(F)F)c2nnnn2-c2ccc3c(c2)OCCO3)CC1 (centres undefined)	61	1	1	nt	-2	29*	nt	NR2E3 ag conf=54;VP16 counter=14;NadD inh conf=11
COc1cc(/C=C2\C(=O)NC(=O)N(CCc3ccc(F)cc3)C2=O)ccc1O	1	-3	7.6*	1	-13	1	4
Cc1ccc(-c2cc(-c3ccc(C)cc3)[n+](-c3ccccc3)c(-c3ccc(C)cc3)c2)cc1	100*	nt	nt	2	-3	4	nt	NR2E3 ag conf=100*;VP16 counter=96*
CCOC(=O)[C@]12Cc3cc(Cl)ccc3[C@H]1N(CC(=O)OC)C(=O)c1ccccc12	61	nt	nt	nt	2	4	nt	NR2E3 ag conf=2;VP16 counter=12
SMILES	NR2E3 ag-1	GalR3 antag	MsrA inh	NR2E3 ag-2	MsrA act	NadD inh	MsrA conf	others
N/C(=N\N=C/c1ccc(-c2ccc(O)c(C(=O)O)c2)o1)N[N+](=O)[O-]	-51	-6	5.2*	5	-4	4	4.7*
O=C(Cc1cccs1)N1CCC2(CC1)OCCO2	1	-7	0	0	-1	-3	nt
Nc1c(C(=O)OCc2ccccc2)c2nc3ccccc3nc2n1Cc1cccs1	-15	-8	2	5	0	30*	nt	NadD inh conf=23
O=C(COc1ccccc1)N1CCN(CC(O)COc2ccccc2)CC1 (centres undefined)	-22	-1	2	3	-3	-2	nt
O=c1c2ccccc2nc(/C=C/c2ccc(O)cc2)n1-c1ccccc1O	-25	-2	3	-2	0	-3	nt
CCOc1ccc(-n2c(-c3ccoc3)nc3ccccc3c2=O)cc1	-14	-6	0	-1	-6	8	nt
O=c1[nH]c(O)c(N=Nc2ccc3c(c2)OCCO3)c(=O)[nH]1	69	-2	0	-2	-4	-1	nt	NR2E3 ag conf=42;VP16 counter=37
Cc1oc(-c2ccc(Cl)cc2)nc1CS(=O)CC(=O)N1CCC2(CC1)OCCO2 (centres undefined)	8	-2	0	1	-10	-1	nt
CCc1ccc(-n2c(O)c(/C=N/NC(=O)c3ccncc3)c(=O)[nH]c2=O)cc1	-26	-2	4.7*	0	-6	1	4.6*
O=C1NCN(c2ccccc2)C12CCN(C(c1cccc3ccccc13)c1nnnn1Cc1ccccc1)CC2 (centres undefined)	-20	-8	1	nt	-2	32*	nt	NadD inh conf=18
